Results as given in ChEMBL document CHEMBL1933024, “In vitro antibacterial activity of sphaeropsidins and chemical derivatives toward Xanthomonas oryzae pv. oryzae, the causal agent of rice bacterial blight” (2011).
Calls of active or inactive are those of the source. The calls are words filed in the database; no cut-off is given here.

How the values were obtained:
Type in all cases: functional
Burkholderia glumae = assay: Antibacterial activity against Burkholderia glumae AU6208 assessed as growth inhibition at 25 to 100 ug measured after 1 to 2 days
Summary of the method: (§1)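 Agar well diffusion. Each pathogen culture was mixed with top agar (PSA, KB or LB; 0.75% w/v agar) at 45 °C, 50 µL culture per 10 mL, and poured over LB plates bearing wells. Compound (25 or 100 µg in 50 µL DMSO) was added to the wells; 50 µL DMSO served as negative control. Plates were incubated at 30 °C for 1–2 days. The inhibition zone was measured in mm, including the 4 mm well. Three repeats, SD.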

[1] = system: Xanthomonas oryzae pv. oryzae; assay: Antibacterial activity against Xanthomonas oryzae pv. oryzae XKK.12 assessed as growth inhibition at 1.3 X 10^-3 M measured after 1 to 2 days; summary of the method: as §1
[2] = system: Xanthomonas oryzae pv. oryzae; assay: Antibacterial activity against Xanthomonas oryzae pv. oryzae XKK.12 assessed as growth inhibition at 5.2 X 10^-3 M measured after 1 to 2 days; summary of the method: as §1
Pseudomonas fuscovaginae = assay: Antibacterial activity against Pseudomonas fuscovaginae UPB0736 assessed as growth inhibition at 25 to 100 ug measured after 1 to 2 days; summary of the method: as §1
[3] = system: Xanthomonas oryzae pv. oryzae; assay: Antibacterial activity against Xanthomonas oryzae pv. oryzae XKK.12 assessed as growth inhibition at 6 X 10^-3 M measured after 1 to 2 days; conditions: for zone of inhibition at 6000 µM: read-out: IZ; summary of the method: as §1
[4] = system: Xanthomonas oryzae pv. oryzae; assay: Antibacterial activity against Xanthomonas oryzae pv. oryzae XKK.12 assessed as growth inhibition at 1.5 X 10^-3 M measured after 1 to 2 days; summary of the method: as §1
[5] = system: Xanthomonas oryzae pv. oryzae; assay: Antibacterial activity against Xanthomonas oryzae pv. oryzae XKK.12 assessed as growth inhibition at 6 X 10^-3 measured after 1 to 2 days relative to ampicillin
[6] = system: Xanthomonas oryzae pv. oryzae; assay: Bacteriostatic activity against Xanthomonas oryzae pv. oryzae XKK.12 assessed as growth inhibition at 0.5 to 1.5 X 10^-4 M measured after 1 to 2 days
[7] = system: Xanthomonas oryzae pv. oryzae; assay: Antibacterial activity against Xanthomonas oryzae pv. oryzae XKK.12 assessed as growth inhibition at 25 to 100 ug measured after 1 to 2 days; summary of the method: as §1
[8] = system: Xanthomonas oryzae pv. oryzae; assay: Bactericidal activity against Xanthomonas oryzae pv. oryzae XKK.12 assessed as growth inhibition at 0.5 to 1.5 X 10^-4 M measured after 6 to 24 hrs
[9] = system: Xanthomonas oryzae pv. oryzae; assay: Bactericidal activity against Xanthomonas oryzae pv. oryzae XKK.12 assessed as decrease in survival rate at 0.5 to 1.5 X 10^-4 M measured after 6 to 24 hrs
[10] = system: Xanthomonas oryzae pv. oryzae; assay: Antibacterial activity against Xanthomonas oryzae pv. oryzae XKK.12 assessed as growth inhibition at 5.2 X 10^-3 measured after 1 to 2 days relative to ampicillin
[11] = system: Xanthomonas oryzae pv. oryzae; assay: Antibacterial activity against Xanthomonas oryzae pv. oryzae XKK.12 assessed as growth inhibition at 5.6 X 10^-3 M measured after 1 to 2 days; summary of the method: as §1
[12] = system: Xanthomonas oryzae pv. oryzae; assay: Antibacterial activity against Xanthomonas oryzae pv. oryzae XKK.12 assessed as growth inhibition at 1.4 X 10^-3 M measured after 1 to 2 days; summary of the method: as §1
[13] = system: Xanthomonas oryzae pv. oryzae; assay: Antibacterial activity against Xanthomonas oryzae pv. oryzae XKK.12 assessed as growth inhibition at 2 X 10^-3 measured after 1 to 2 days relative to ampicillin
[14] = system: Xanthomonas oryzae pv. oryzae; assay: Antibacterial activity against Xanthomonas oryzae pv. oryzae XKK.12 assessed as growth inhibition at 0.5 X 10^-3 M measured after 1 to 2 days; summary of the method: as §1
[15] = system: Xanthomonas oryzae pv. oryzae; assay: Antibacterial activity against Xanthomonas oryzae pv. oryzae XKK.12 assessed as growth inhibition at 2 X 10^-3 M measured after 1 to 2 days; conditions: read-out: IZ; summary of the method: as §1
[16] = system: Xanthomonas oryzae pv. oryzae; assay: Antibacterial activity against Xanthomonas oryzae pv. oryzae XKK.12 assessed as growth inhibition at 5.7 X 10^-3 M measured after 1 to 2 days; conditions: read-out: IZ; summary of the method: as §1
[17] = system: Xanthomonas oryzae pv. oryzae; assay: Antibacterial activity against Xanthomonas oryzae pv. oryzae XKK.12 assessed as growth inhibition at 1.0 X 10^-3 M measured after 1 to 2 days; summary of the method: as §1
[18] = system: Xanthomonas oryzae pv. oryzae; assay: Antibacterial activity against Xanthomonas oryzae pv. oryzae XKK.12 assessed as growth inhibition at 4 X 10^-3 M measured after 1 to 2 days; summary of the method: as §1

C=C[C@]1(C)C=C2C3(CO3)C(=O)[C@H]3C(C)(C)CCC[C@]3(C(=O)OC)[C@@]2(OC)CC1 (some centres undefined)
Activity (Burkholderia glumae): inactive
inhibition zone (IZ) [1]: inactive
inhibition zone (IZ) [2]: inactive
Activity (Pseudomonas fuscovaginae): inactive

C=C[C@]1(C)C=C2[C@@H](O)C[C@H]3C(C)(C)CCC[C@]3(C(=O)O)[C@@]2(O)CC1
Activity (Burkholderia glumae): inactive
inhibition zone (IZ) [3]: inactive
inhibition zone (IZ) [4]: inactive
Activity (Pseudomonas fuscovaginae): inactive

CC[C@]1(C)C=C2C(=O)[C@@]3(O)OC(=O)[C@@]4(CCCC(C)(C)[C@H]34)[C@@]2(O)CC1
Activity (Burkholderia glumae): inactive
growth inhibition (GI) [5]: 22.3%
zone of inhibition at 6000 µM [3]: 11.6 mm
inhibition zone (IZ) [4]: inactive
Activity (Pseudomonas fuscovaginae): inactive
Activity [6]: Active

C=C[C@]1(C)C=C2C(=O)[C@@]3(O)OC(=O)[C@@]4(CCCC(C)(C)[C@H]34)[C@@]2(O)CC1 [SPHAEROPSIDIN A]
growth inhibition (GI) [5]: 49%
zone of inhibition at 6000 µM [3]: 25.5 mm
Activity [7]: Active
zone of inhibition at 1500 µM ([4]; read-out: IZ): 18.3 mm
Activity [8]: Active
Activity [9]: Active

C=C[C@]1(C)C=C2[C@@H](O)[C@@]3(O)OC(=O)[C@@]4(CCCC(C)(C)[C@H]34)[C@@]2(O)CC1
Activity (Burkholderia glumae): inactive
inhibition zone (IZ) [3]: inactive
inhibition zone (IZ) [4]: inactive
Activity (Pseudomonas fuscovaginae): inactive

CC[C@]1(C)C=C2[C@@H](OC(C)=O)[C@@]3(O)OC(=O)[C@@]4(CCCC(C)(C)[C@H]34)[C@@]2(O)CC1
Activity (Burkholderia glumae): inactive
inhibition zone (IZ) [1]: inactive
inhibition zone (IZ) [2]: inactive
Activity (Pseudomonas fuscovaginae): inactive

C=C[C@]1(C)C=C2C(=O)[C@@]3(OC(C)=O)OC(=O)[C@@]4(CCCC(C)(C)[C@H]34)[C@@]2(O)CC1
Activity (Burkholderia glumae): inactive
zone of inhibition at 1300 µM ([1]; read-out: IZ): 15.8 mm
zone of inhibition at 5200 µM ([2]; read-out: IZ): 20.7 mm
Activity (Pseudomonas fuscovaginae): inactive
inhibition (INH) [10]: 39.8%
Activity [8]: Active
Activity [6]: Active

C=C[C@]1(C)C=C2[C@@H](O)C(=O)[C@H]3C(C)(C)CCC[C@]3(C(=O)OC)[C@@]2(O)CC1
Activity (Burkholderia glumae): inactive
inhibition zone (IZ) [11]: inactive
Activity (Pseudomonas fuscovaginae): inactive
inhibition zone (IZ) [12]: inactive

C=C[C@@]1(C)CCC2=C(C(=O)[C@@]3(OC(C)=O)OC(=O)[C@@]24CCCC(C)(C)[C@H]34)C1OC(C)=O (some centres undefined)
Activity (Burkholderia glumae): inactive
inhibition (INH) [13]: 29.4%
inhibition zone (IZ) [14]: inactive
zone of inhibition at 2000 µM [15]: 15.3 mm
Activity (Pseudomonas fuscovaginae): inactive
Activity [6]: Active

C=C[C@]1(C)C=C(C=O)[C@@]2(CC1)OC(=O)[C@H]1C(C)(C)CCC[C@@]12C(=O)O
Activity (Burkholderia glumae): inactive
inhibition zone (IZ) [3]: inactive
inhibition zone (IZ) [4]: inactive
Activity (Pseudomonas fuscovaginae): inactive

C=C[C@@]1(C)CC[C@]2(O)[C@@]3(C(=O)OC)CCCC(C)(C)[C@@H]3C(=O)C(=O)[C@@]23C[C@@H]13
Activity (Burkholderia glumae): inactive
inhibition zone (IZ) [1]: inactive
inhibition zone (IZ) [2]: inactive
Activity (Pseudomonas fuscovaginae): inactive

C=C[C@]1(C)C=C2C(=O)C[C@H]3C(C)(C)CCC[C@]3(C(=O)O)[C@@]2(O)CC1
Activity (Burkholderia glumae): inactive
inhibition zone (IZ) [3]: inactive
inhibition zone (IZ) [4]: inactive
Activity (Pseudomonas fuscovaginae): inactive

CC[C@]1(C)C=C2[C@@H](O)[C@@]3(O)OC(=O)[C@@]4(CCCC(C)(C)[C@H]34)[C@@]2(O)CC1
Activity (Burkholderia glumae): inactive
zone of inhibition at 6000 µM [3]: 8.9 mm
inhibition zone (IZ) [4]: inactive
Activity (Pseudomonas fuscovaginae): inactive
Activity [6]: inactive

CC1(C)S[C@@H]2[C@H](NC(=O)[C@H](N)c3ccccc3)C(=O)N2[C@H]1C(=O)O [AMPICILLIN]
zone of inhibition at 5700 µM [16]: 52 mm

C=C[C@@]1(C)CC[C@@]2(O)C(=C1C)C(=O)C(=O)[C@H]1C(C)(C)CCC[C@@]12C(=O)OC
Activity (Burkholderia glumae): inactive
inhibition zone (IZ) [11]: inactive
Activity (Pseudomonas fuscovaginae): inactive
inhibition zone (IZ) [12]: inactive

C=C[C@]1(C)C=C2C(=O)C[C@H]3C(C)(C)CCC[C@]3(C(=O)OC)[C@@]2(O)CC1
Activity (Burkholderia glumae): inactive
inhibition zone (IZ) [3]: inactive
inhibition zone (IZ) [4]: inactive
Activity (Pseudomonas fuscovaginae): inactive

C=C[C@]1(C)C=C2[C@@H](OC(C)=O)[C@@]3(O)OC(=O)[C@@]4(CCCC(C)(C)[C@H]34)[C@@]2(O)CC1
Activity (Burkholderia glumae): inactive
inhibition zone (IZ) [17]: inactive
Activity (Pseudomonas fuscovaginae): inactive
inhibition zone (IZ) [18]: inactive

C=C[C@]1(C)C=C2C3(CO3)C(=O)[C@H]3C(C)(C)CCC[C@]3(C(=O)OC)[C@@]2(O)CC1 (some centres undefined)
Activity (Burkholderia glumae): inactive
inhibition zone (IZ) [1]: inactive
inhibition zone (IZ) [2]: inactive
Activity (Pseudomonas fuscovaginae): inactive
